Measured values from article PMC11293336 (Cell Reports Medicine, 2024).

Key:
[1] = system: recurrent high-grade glioma; assay: Tumor response and survival, GATOR trial; assay type: in vivo, human; details: oral, 19 participants
Method in brief: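 Oral dosing 1,200–6,000 mg/day, days 1–5 every 28 days, in recurrent grade III–IV glioma. OS ran from registration to death from any cause, censored at last known alive. PFS ran from registration to progression, censored if still on treatment or at last progression-free date. Medians by Kaplan–Meier; confidence intervals by Brookmeyer-Crowley method.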

[2] = Plasma pharmacokinetics of oral terameprocol, GATOR trial; assay type: in vivo, human; details: for AUC(0-inf): AUCINF
[3] = system: advanced refractory solid tumors; details: intravenous; cited from earlier work
[4] = system: dogs; assay: 28-day oral toxicity study in dogs; assay type: in vivo, Beagle Dog; details: continuous 28-day schedule
[5] = IV 1,700 mg/day (MTD), 5 days/month; cited from earlier work
[6] = system: recurrent high-grade gliomas; details: IV; cited from earlier work
[7] = system: advanced acute myeloid leukemia or myelodysplastic syndrome; details: intravenous; cited from earlier work
[8] = system: refractory head and neck cancer; details: intratumoral, three weekly doses at 10–15 mg/cm; cited from earlier work
[9] = oral 6,000 mg fed, cycle 1 day 4, actual values of 2 patients

COc1ccc(C[C@@H](C)[C@@H](C)Cc2ccc(OC)c(OC)c2)cc1OC [terameprocol, meso-tetra-O-methyl nordihydroguaiaretic acid]
partial or complete responses [1]: no partial or complete responses | Cmax ([2]; human, plasma, po, 1200 mg, Cmax, oral 1,200 mg fasted, cycle 1 day 1, mean ± SD): 30 ± 10 ng/mL | Cmax ([2]; human, plasma, po, 1200 mg, Cmax, oral 1,200 mg fasted, cycle 1 day 4, mean ± SD): 30 ± 30 ng/mL | half-life ([2]; human, plasma, po, 1200 mg, T1/2, oral 1,200 mg fasted, cycle 1 day 1, 1 patient): 1.9 h | Cmax ([2]; human, plasma, po, 2400 mg, Cmax, oral 2,400 mg fasted, cycle 1 day 1, mean ± SD): 100 ± 50 ng/mL | Cmax ([2]; human, plasma, po, 2400 mg, Cmax, oral 2,400 mg fasted, cycle 1 day 4, mean ± SD): 100 ± 60 ng/mL | half-life ([2]; human, plasma, po, 2400 mg, T1/2, oral 2,400 mg fasted, cycle 1 day 4, mean ± SD): 24.8 ± 6.2 h | Cmax ([2]; human, plasma, po, 3600 mg, Cmax, oral 3,600 mg fasted, cycle 1 day 1, mean ± SD): 280 ± 190 ng/mL | Cmax ([2]; human, plasma, po, 3600 mg, Cmax, oral 3,600 mg fasted, cycle 1 day 4, mean ± SD): 250 ± 140 ng/mL | half-life ([2]; human, plasma, po, 3600 mg, T1/2, oral 3,600 mg fasted, cycle 1 day 1, mean ± SD): 6 ± 0.6 h | half-life ([2]; human, plasma, po, 3600 mg, T1/2, oral 3,600 mg fasted, cycle 1 day 4, mean ± SD): 6.5 ± 0.8 h | Cmax ([2]; human, plasma, po, 4800 mg, Cmax, oral 4,800 mg fed, cycle 1 day 4, 1 patient): 230 ng/mL | half-life ([2]; human, plasma, po, 4800 mg, T1/2, oral 4,800 mg fed, cycle 1 day 4, 1 patient): 10.7 h | Tmax ([2]; human, plasma, po, 4800 mg, oral 4,800 mg fed, cycle 1 day 4, 1 patient): 5.9 h | AUC(0-inf) ([2]; human, plasma, po, 6000 mg, oral 6,000 mg fasted, cycle 1 day 1, 1 patient): 1900 ng·h/mL | AUC(0-inf) ([2]; human, plasma, po, 6000 mg, oral 6,000 mg fed, cycle 1 day 1, mean ± SD): 2400 ± 1800 ng·h/mL | Cmax ([2]; human, plasma, po, 6000 mg, Cmax, oral 6,000 mg fasted, cycle 1 day 1, mean ± SD): 200 ± 120 ng/mL | Cmax ([2]; human, plasma, po, 6000 mg, Cmax, oral 6,000 mg fed, cycle 1 day 1, mean ± SD): 330 ± 310 ng/mL | Cmax ([2]; human, plasma, po, 6000 mg, Cmax, oral 6,000 mg fed, cycle 1 day 4, mean ± SD): 600 ± 570 ng/mL | half-life ([2]; human, plasma, po, 6000 mg, T1/2, oral 6,000 mg fasted, cycle 1 day 4, 1 patient): 14.9 h | half-life ([2]; human, plasma, po, 6000 mg, T1/2, oral 6,000 mg fed, cycle 1 day 1, mean ± SD): 6.6 ± 2.2 h | Tmax ([2]; human, plasma, po, 6000 mg, oral 6,000 mg fasted, cycle 1 day 1, median (range; n)): 4 h | Tmax ([2]; human, plasma, po, 6000 mg, oral 6,000 mg fed, cycle 1 day 1, median (range; n)): 4.1 h | Tmax ([2]; human, plasma, po, 6000 mg, oral 6,000 mg fed, cycle 1 day 4, median (range; n)): 8 h | T1/2 ([2]; oral 1,200 mg fasted, cycle 1 day 4, actual values of 2 patients): 3.1 h | AUCINF ([2]; oral 2,400 mg fasted, cycle 1 day 1, actual values of 2 patients): 0.7 μg∗h/mL | T1/2 ([2]; oral 6,000 mg fasted, cycle 1 day 1, actual values of 2 patients): 14.9 h | Cmax ([2]; oral 6,000 mg fasted, cycle 1 day 4, actual values of 2 patients): 150 ng/mL | AUCINF [2, 9]: 4.4 μg∗h/mL | T1/2 [2, 9]: 6.5 h | dose at which DLT was demonstrated [3]: 3,300 mg/day | partial response [3]: 1/29 | stable disease [3]: 6/29 | tolerability [4]: well tolerated | median AUC [5]: 31.3 μg∗h/mL | objective responses [6]: no objective responses | stable disease [7]: five | total necrosis of the injection site, patients [8]: 2/3
